Experiment [1] relates to Escherichia coli. Nature of the experiment: Potentiation of pleuromutilin-induced antibiotic activity against Escherichia coli ATCC 25922 assessed as MIC fold reduction at 8 ug/ml after 18 hrs by microbroth dilution method. Format: functional. The note with it: dose 8 µg/ml.
In experiment [2] the test system is Pseudomonas aeruginosa. Description: Antibacterial activity against Pseudomonas aeruginosa PAO1 assessed as reduction in bacterial growth after 18 hrs by microbroth dilution method. The class given is functional. The method, boiled down:
(§1)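 CLSI broth microdilution. Overnight cultures were adjusted in saline to 0.5 McFarland, diluted 1:50 in Mueller-Hinton broth (MHB), and inoculated at about 5 × 10^5 CFU/mL. Agents were 2-fold serially diluted in MHB, mixed 1:1 with inoculum, and held at 37 °C for 18 h. MIC was the lowest concentration with no visible turbidity, confirmed at 590 nm.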

Experiment [3] deals with Pseudomonas aeruginosa. Description: Potentiation of trimethoprim-induced antibiotic activity against Pseudomonas aeruginosa PAO1 assessed as MIC fold reduction at 8 ug/ml after 18 hrs by microbroth dilution method. The class given is functional. The note with it: dose 8 µg/ml. A general note: Dilution methods test growth across graded concentrations, often in twofold steps.

The test system of experiment [4] is Pseudomonas aeruginosa. Description: Antibacterial activity against MDR clinical isolate Pseudomonas aeruginosa PA101885 assessed as potentiation of cefiderocol antibacterial activity by measuring FIC index after 18 hrs by microbroth dilution method. Format: functional. The method, boiled down:
(§2)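 Checkerboard in MHB. Cefiderocol was 2-fold serially diluted along one axis and the adjuvant along the other. Inoculum was prepared from 0.5 McFarland saline suspensions diluted 1:50 in MHB, giving about 5 × 10^5 CFU/mL final. Plates ran 18 h at 37 °C, with turbidity confirmed at 590 nm. FIC = combination MIC ÷ MIC alone for each agent, and FIC index = sum of both. Interpretation: ≤0.5 synergy, >0.5–4 additive, >4 antagonism.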

For experiment [5], the system named is Pseudomonas aeruginosa. Nature of the experiment: Potentiation of minocycline-induced antibiotic activity against Pseudomonas aeruginosa PAO1 assessed as MIC fold reduction at 8 ug/ml after 18 hrs by microbroth dilution method. The class given is functional. The note with it: dose 8 µg/ml. The method, boiled down:
(§3)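 Adjuvant held at a fixed 8 μg/mL while the antibiotic was 2-fold serially diluted in Mueller-Hinton broth (MHB), per CLSI microbroth dilution. Overnight cultures were adjusted in saline to 0.5 McFarland, then diluted 1:50 in MHB to about 5 × 10^5 CFU/mL final, and incubated 18 h at 37 °C. MIC was the lowest concentration with no visible turbidity, confirmed at 590 nm. Fold potentiation = MIC alone / MIC with adjuvant.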

The subject of experiment [6] is Escherichia coli. Nature of the experiment: Potentiation of ciprofloxacin-induced antibiotic activity against Escherichia coli ATCC 25922 assessed as MIC fold reduction at 8 ug/ml after 18 hrs by microbroth dilution method. Format: functional. The note with it: dose 8 µg/ml. The method, boiled down: as §3
Experiment [7] relates to Enterobacter cloacae. Description: Antibacterial activity against Enterobacter cloacae 117029 assessed as reduction in bacterial growth after 18 hrs in presence of cefiderocol by microbroth dilution method. The class given is functional. The method, boiled down: (§4)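 Checkerboard in Mueller-Hinton broth: cefiderocol 2-fold diluted on one axis, adjuvant 2-fold on the other. Overnight cultures were adjusted to 0.5 McFarland in saline, diluted 1:50 in MHB, and inoculated at about 5 × 10^5 CFU/mL. Incubation was 18 h at 37 °C. Turbidity was read visually and confirmed at 590 nm. FIC index = FIC of antibiotic + FIC of adjuvant; ≤0.5 synergy, >4 antagonism.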

The test system of experiment [8] is Acinetobacter baumannii. Nature of the experiment: Antibacterial activity against Acinetobacter baumannii LAC-4 assessed as reduction in bacterial growth after 18 hrs by microbroth dilution method. The class given is functional. The method, boiled down:
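CLSI microbroth dilution in MHB. Overnight cultures were adjusted to 0.5 McFarland in saline, diluted 1:50, and inoculated at about 5 × 10^5 CFU/mL. Agents were 2-fold serially diluted and incubated 18 h at 37 °C. MIC is the lowest concentration without visible turbidity, confirmed by absorbance at 590 nm. Medium with and without cells served as controls.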

Experiment [9] relates to Pseudomonas aeruginosa. Description: Potentiation of ceftazidime-induced antibiotic activity against MDR clinical isolate Pseudomonas aeruginosa PA259 assessed as MIC fold reduction at 8 ug/ml after 18 hrs by microbroth dilution method. The class given is functional, organism-based. The note with it: dose 8.0 µg/ml. The method, boiled down: as §3
Experiment [10] relates to Pseudomonas aeruginosa. Description: Antibacterial activity against MDR clinical isolate Pseudomonas aeruginosa PA88949 assessed as reduction in bacterial growth after 18 hrs in presence of cefiderocol by microbroth dilution method. The class given is functional. The method, boiled down: as §2
The test system of experiment [11] is Escherichia coli. Nature of the experiment: Potentiation of ceftolozane-induced antibiotic activity against Escherichia coli ATCC 25922 assessed as MIC fold reduction at 8 ug/ml after 18 hrs by microbroth dilution method. The class given is functional. The note with it: dose 8 µg/ml. The method, boiled down: as §3
For experiment [12], the system named is Enterobacter cloacae. Description: Antibacterial activity against Enterobacter cloacae 121187 assessed as potentiation of cefiderocol antibacterial activity by measuring FIC after 18 hrs by microbroth dilution method. The class given is functional. The method, boiled down: as §4
For experiment [13], the system named is Escherichia coli. Description: Potentiation of fosfomycin-induced antibiotic activity against Escherichia coli ATCC 25922 assessed as MIC fold reduction at 8 ug/ml after 18 hrs by microbroth dilution method. Conditions: dose 8 µg/ml. The class given is functional. The method, boiled down:
as §3

Experiment [14] deals with Pseudomonas aeruginosa. Nature of the experiment: Antibacterial activity against MDR clinical isolate Pseudomonas aeruginosa PA259 assessed as reduction in bacterial growth after 18 hrs by microbroth dilution method. The class given is functional. The method, boiled down: as §1
In experiment [15] the test system is Pseudomonas aeruginosa. Nature of the experiment: Potentiation of moxifloxacin-induced antibiotic activity against Pseudomonas aeruginosa PAO1 assessed as reduction in microbial growth at 8 ug/ml up to 24 hrs by microbroth dilution method. The class given is functional. Conditions: dose 8 µg/ml.
Experiment [16] deals with Escherichia coli. Nature of the experiment: Antibacterial activity against Escherichia coli 107115 assessed as reduction in bacterial growth after 18 hrs in presence of cefiderocol by microbroth dilution method. The class given is functional. The method, boiled down:
as §4

Experiment [17] concerns Escherichia coli. Description: Potentiation of niclosamide-induced antibiotic activity against Escherichia coli ATCC 25922 assessed as MIC fold reduction at 8 ug/ml after 18 hrs by microbroth dilution method. The class given is functional. Conditions: dose 8 µg/ml.
The subject of experiment [18] is Acinetobacter baumannii. Description: Potentiation of cotrimoxazole-induced antibiotic activity against Acinetobacter baumannii ATCC 17978 assessed as MIC fold reduction at 8 ug/ml after 18 hrs by microbroth dilution method. Format: functional. The note with it: dose 8 µg/ml. The method, boiled down: as §3
Experiment [19] relates to Escherichia coli. Nature of the experiment: Antibacterial activity against Escherichia coli 94474 assessed as potentiation of cefiderocol antibacterial activity by measuring FIC after 18 hrs by microbroth dilution method. Format: functional. The method, boiled down: as §4
For experiment [20], the system named is Pseudomonas aeruginosa. Nature of the experiment: Antibacterial activity against MDR clinical isolate Pseudomonas aeruginosa PA264 assessed as reduction in bacterial growth after 18 hrs by microbroth dilution method. Format: functional. The method, boiled down: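 Broth microdilution per CLSI in Mueller-Hinton broth (MHB). Overnight cultures were adjusted to 0.5 McFarland in saline, diluted 1:50 in MHB, and added at about 5 × 10^5 CFU/mL final to equal volumes of 2-fold serial dilutions of agent. Incubation was 18 h at 37 °C. MIC was the lowest concentration with no visible turbidity, confirmed by absorbance at 590 nm.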

Experiment [21] relates to Pseudomonas aeruginosa. Nature of the experiment: Potentiation of cefotaxime-induced antibiotic activity against MDR clinical isolate Pseudomonas aeruginosa PA260 assessed as MIC fold reduction at 8 ug/ml after 18 hrs by microbroth dilution method. Format: functional, organism-based. The note with it: dose 8.0 µg/ml. The method, boiled down: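 Initial screen in MHB using a fixed 8 μg mL−1 of adjuvant combined with each antibiotic under 2-fold dilution. Broth microdilution used about 5 × 10^5 CFU/mL at 37 °C for 18 h, with visible turbidity read and confirmed at 590 nm. Fold-potentiation = antibiotic MIC alone ÷ antibiotic MIC with adjuvant.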

Experiment [22] deals with Acinetobacter baumannii. Nature of the experiment: Potentiation of moxifloxacin-induced antibiotic activity against Acinetobacter baumannii ATCC 17978 assessed as MIC fold reduction at 8 ug/ml after 18 hrs by microbroth dilution method. Format: functional. Conditions: dose 8 µg/ml. The method, boiled down: as §3
The test system of experiment [23] is Escherichia coli. Nature of the experiment: Antibacterial activity against Escherichia coli ATCC 25922 assessed as reduction in bacterial growth after 18 hrs in presence of cefiderocol by microbroth dilution method. Format: functional. The method, boiled down:
as §4

In experiment [24] the test system is Pseudomonas aeruginosa. Nature of the experiment: Potentiation of cefotaxime-induced antibiotic activity against MDR clinical isolate Pseudomonas aeruginosa PA264 assessed as MIC fold reduction at 8 ug/ml after 18 hrs by microbroth dilution method. Conditions: dose 8.0 µg/ml. The class given is functional, organism-based. The method, boiled down:
as §3

Converted amounts (≈) assume the structure as drawn. The source made the active and inactive calls. The rule behind the calls is not given here.

In general, MIC refers to the least concentration at which growth counts as inhibited.

Turning to `NC[C@H]1O[C@H](O[C@H]2[C@H](OCCCCc3cn(-c4ccc(NC(=O)c5cc(Cl)ccc5O)cc4)nn3)[C@@H](O[C@H]3O[C@H](CO)[C@@H](O)[C@H](N)[C@H]3O)[C@H](N)C[C@@H]2N)[C@H](N)C[C@@H]1O`, the “fold change (FC)” value in [1], in [3], in [5], in [6], in [11] and in [13] was 4 in each case. Besides, the “fold change (FC)” value in experiment [17], in experiment [18] and in [22] was 4 throughout. Also, the MIC in [2] is 64 µg/mL (≈ 76.5 µM); in [7], 4 µg/mL; in experiment [8] it was more than 128 µg/mL; in experiment [10] it was 0.25 µg/mL; in experiment [14], more than 128 µg/mL; in [16], 0.25 µg/mL. In addition, the results for the minimum inhibitory concentration (MIC) in experiment [20] and in experiment [23] were more than 128 µg/mL and 0.25 µg/mL, respectively. The figures for the FIC in experiment [4], in experiment [12] and in experiment [19] were 0.017, 1 and 0.25, respectively. Further, the result in experiment [9], in experiment [21] and in experiment [24] was Active. In addition, in experiment [15], the Activity was more than 3 log10CFU/ml.

For the origin of these results see ChEMBL document CHEMBL5136969, “A niclosamide-tobramycin hybrid adjuvant potentiates cefiderocol against P. aeruginosa” (2021).
